Compounds with a hit are over-represented: about 2.1% of the library has one in this group of screens.
Runt-CBFb FRET: Runt domain-CBFb interaction inhibition | AID 1496 | hit rate 0.46% among 220,000 | Q01196+Q13951 | Cerulean-Runt/Venus-CBFb FRET ratio 530/480, 1 h | inhibition, % at 20 µM;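 active = inhibition over about 50% at 20 µM in the single-dose screen, limit read from the data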
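Measured by: fluorescence energy transfer, 422 nm excitation, 530/480 nm emission; test system: Cerulean-tagged RUNX1 Runt domain (FRET donor) fusion protein; buffer or medium: Tris pH 7.5 buffer with BSA; compound: one dose, 20 µM compound, 1% DMSO; times: two 1 h room-temperature incubations shielded from light; benchmarks: unlabeled CBFb 5 µM, positive control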
Hck-Nef inh: human Hck-Nef kinase inhibition; P08631; Recombinant Hck-YEEI plus Nef, Z-Lyte FRET kinase assay; inhibition, % at 20 µM; hit rate 0.68% among 220,000; AID 463187;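 active = Hck-Nef kinase inhibition above about 50%, limit read from the data; inactive = inhibition below that limit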
TbHK1 inh: blocks Trypanosoma brucei hexokinase 1 activity. recombinant TbHK1, G6PDH-coupled NADH A340. inhibition, % at 10 µM. hit rate 0.11% among 220,000. AID 1430;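 active = inhibition of 50% or more in the single-dose primary screen; inactive = inhibition below 50%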
Runt-SMMHC FRET: blocks binding of human RUNX1 Runt domain to CBFb-SMMHC; inhibition, % at 20 µM; Q01196+Q13951; Cerulean-Runt/Venus-CBFb-SMMHC FRET ratio 530/480, 1 h; hit rate 0.74% among 220,000; AID 1434;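 active = mean inhibition across duplicate retests at 20 µM reaching about 50%, limit read from the data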;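 note: inhibitors lower the FRET ratio by blocking Runt binding to CBFb-SMMHC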
p97 ATPase inh: blocks human p97 ATPase activity | P55072 | recombinant p97 ATPase, Kinase-Glo ATP luminescence, 3 h | inhibition, % at 8 µM | hit rate 0.42% among 220,000; in the data active = inhibition above about 15%
Target sequence (P55072 whole entry, looked up): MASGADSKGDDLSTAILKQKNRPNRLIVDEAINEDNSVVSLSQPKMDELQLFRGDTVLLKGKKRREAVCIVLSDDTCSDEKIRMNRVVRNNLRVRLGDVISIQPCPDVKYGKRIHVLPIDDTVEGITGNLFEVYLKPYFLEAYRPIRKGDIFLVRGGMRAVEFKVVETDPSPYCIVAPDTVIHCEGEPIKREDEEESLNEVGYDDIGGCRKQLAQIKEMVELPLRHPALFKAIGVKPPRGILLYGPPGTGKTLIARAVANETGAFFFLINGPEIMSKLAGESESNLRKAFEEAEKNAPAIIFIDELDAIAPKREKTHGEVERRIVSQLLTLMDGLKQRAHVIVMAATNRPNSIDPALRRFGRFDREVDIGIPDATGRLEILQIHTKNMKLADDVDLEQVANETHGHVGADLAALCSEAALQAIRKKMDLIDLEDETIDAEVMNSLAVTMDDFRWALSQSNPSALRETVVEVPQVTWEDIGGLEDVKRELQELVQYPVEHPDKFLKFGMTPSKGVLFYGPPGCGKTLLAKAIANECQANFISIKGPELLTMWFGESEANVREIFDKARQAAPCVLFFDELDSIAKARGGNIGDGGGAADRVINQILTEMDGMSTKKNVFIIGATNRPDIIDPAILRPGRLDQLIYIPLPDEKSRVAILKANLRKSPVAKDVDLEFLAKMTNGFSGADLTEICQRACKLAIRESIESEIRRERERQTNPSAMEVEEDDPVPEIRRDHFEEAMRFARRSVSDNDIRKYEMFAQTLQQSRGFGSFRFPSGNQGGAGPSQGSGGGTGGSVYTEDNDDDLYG
RanGTP-Imp inh: disruptors of Ran-importin-beta complex formation – biochemical, FRET, CFP-Ran, YFP-importin-beta, homogeneous, primary screen; cell-free CFP-Ran/YFP-importin-beta FRET ratio; inhibition, % (test concentration not listed); hit rate 1.1% among 300,000;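 active = more than half of the replicate wells show a fall in the fluorescence ratio signal beyond about 16%, limit read from the data, passing the limit was not always enough; inconclusive = exactly half of the replicate wells pass the set limit; inactive = fewer than half of replicates pass the limit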
A number is an active result.

COC(=O)c1cc2c(ccc3ccccc32)oc1=O was read as RanGTP-Imp inh 84.
Screening CC(C)Sc1nc(N)c2c3c(sc2n1)CN(C)CC3 returned Runt-CBFb FRET inactive, Hck-Nef inh inactive, TbHK1 inh inactive, Runt-SMMHC FRET inactive, p97 ATPase inh inactive and RanGTP-Imp inh 21.
For Cc1nc2nc(CNC(=O)OC(C)(C)C)nn2c(C)c1CCC(=O)Nc1ccc2c(c1)OCO2 the results were RanGTP-Imp inh inactive.
CCc1cccc2c(C(=O)CCl)c[nH]c12 was read as Runt-CBFb FRET inactive, Hck-Nef inh inactive, TbHK1 inh inactive, Runt-SMMHC FRET inactive and p97 ATPase inh 18.
CCOc1ccc(S(=O)(=O)N2CCCC(C(=O)N3CCN(CC)CC3)C2)cc1Cl (configuration not stated) was read as RanGTP-Imp inh inactive.
For Cc1onc(-c2ccccc2)c1C(=O)/C=C/N(C)C the results were Runt-CBFb FRET inactive, Hck-Nef inh inactive, TbHK1 inh inactive, Runt-SMMHC FRET inactive, p97 ATPase inh inactive and RanGTP-Imp inh 16.9.
`O=C(O)c1ccc(-n2cc(C(=O)c3ccccc3O)cn2)cc1` gave RanGTP-Imp inh inactive.
Screening O=C([O-])c1cc(-c2ccccc2)cc(-c2ccccc2)[n+]1Cc1ccccc1 returned RanGTP-Imp inh inactive.
For C/C(CC(=O)Nc1ccc(F)cc1)=N\NC(=O)c1ccccn1 the results were Runt-CBFb FRET inactive, Hck-Nef inh inactive, TbHK1 inh inactive, Runt-SMMHC FRET inactive, p97 ATPase inh inactive and RanGTP-Imp inh 179.
Cc1nc2c(C(=O)NCc3ccccc3Cl)c[nH]n2c(=O)c1Cl was read as Runt-CBFb FRET inactive, Hck-Nef inh inactive, TbHK1 inh inactive, Runt-SMMHC FRET inactive, p97 ATPase inh 14.7 and RanGTP-Imp inh inactive.
CN(C)/C=C/C(=O)c1ccc(F)cc1F was read as Runt-CBFb FRET inactive, Hck-Nef inh inactive, TbHK1 inh inactive, Runt-SMMHC FRET inactive, p97 ATPase inh inactive and RanGTP-Imp inh inactive.
For Cc1cccc2cc3c(NC(=O)c4ccccn4)nn(C)c3nc12 the results were Runt-CBFb FRET 57.2, Hck-Nef inh inactive, TbHK1 inh inactive, Runt-SMMHC FRET inactive, p97 ATPase inh inactive and RanGTP-Imp inh 34.6.
`COc1ccc(-c2cc(-c3ccccc3)c(C#N)c(S(C)=O)n2)cc1` (configuration not stated) gave Runt-CBFb FRET inactive, Hck-Nef inh inactive, TbHK1 inh inactive, Runt-SMMHC FRET inactive, p97 ATPase inh inactive and RanGTP-Imp inh inactive.
O=C(NC1CCCCCC1)C1CCCN(c2ncccn2)C1 (configuration not stated) was read as RanGTP-Imp inh inactive.
COc1ccc(OCC(=O)Nc2nc3ccccc3[nH]2)cc1 was read as Runt-CBFb FRET inactive, Hck-Nef inh inactive, TbHK1 inh inactive, Runt-SMMHC FRET inactive, p97 ATPase inh inactive and RanGTP-Imp inh inconclusive.
For O=C(O)C(O)Cc1c[nH]c2ccccc12 (configuration not stated) the results were Runt-CBFb FRET inactive, Hck-Nef inh inactive, TbHK1 inh inactive, Runt-SMMHC FRET inactive and p97 ATPase inh inactive.
`COc1cc2nc3c4ccccc4n(CC#N)c3nc2cc1OC` gave Runt-CBFb FRET inactive, Hck-Nef inh inactive, TbHK1 inh inactive, Runt-SMMHC FRET 51, p97 ATPase inh inactive and RanGTP-Imp inh inactive.
`COc1ccc2c(c1)O/C(=C\c1sccc1C)C2=O` gave Runt-CBFb FRET inactive, Hck-Nef inh inactive, TbHK1 inh inactive, Runt-SMMHC FRET inactive, p97 ATPase inh inactive and RanGTP-Imp inh 29.0.
For COc1ccc(N=C2O/C(=C/c3sc(=S)n(CC4CCCO4)c3O)N=C2C#N)cc1 (configuration not stated) the results were Runt-CBFb FRET inactive, Hck-Nef inh inactive, TbHK1 inh inactive, Runt-SMMHC FRET inactive, p97 ATPase inh inactive and RanGTP-Imp inh inactive.
`Cc1ccc2nc3c(cc(S(=O)(=O)c4ccccc4)c(=N)n3Cc3ccco3)c(=O)n2c1` gave Runt-CBFb FRET inactive, Hck-Nef inh inactive, TbHK1 inh inactive, Runt-SMMHC FRET 92.3, p97 ATPase inh inactive and RanGTP-Imp inh inconclusive.
`Cc1cccc(NC(=O)CCNC(=O)c2ccc(Br)cc2)c1` gave RanGTP-Imp inh inactive.
`c1coc(-c2nc3nc4ccccc4nc3n2CC2CCCO2)c1` (configuration not stated) gave Runt-CBFb FRET inactive, Hck-Nef inh 159, TbHK1 inh inactive, Runt-SMMHC FRET inactive, p97 ATPase inh inactive and RanGTP-Imp inh inactive.
COc1ccc(/C=C2\Oc3cc(OC(=O)N4CCOCC4)ccc3C2=O)c(OC)c1 was read as Runt-CBFb FRET inactive, Hck-Nef inh inactive, TbHK1 inh inactive, Runt-SMMHC FRET inactive, p97 ATPase inh inactive and RanGTP-Imp inh inactive.
For COc1ccc2nc3cc(Cl)ccc3c(C#N)c2c1 the results were Runt-CBFb FRET inactive, Hck-Nef inh inactive, TbHK1 inh inactive, Runt-SMMHC FRET inactive, p97 ATPase inh inactive and RanGTP-Imp inh 51.
`COc1ccc(OC)c(NC(=O)CN(C)CC(=O)Nc2ccccc2Br)c1` gave Runt-CBFb FRET inactive, Hck-Nef inh inactive, TbHK1 inh inactive, Runt-SMMHC FRET inactive, p97 ATPase inh inactive and RanGTP-Imp inh inactive.
`Cc1c(O)ccc2c(-c3ccccc3)cc(=O)oc12` gave RanGTP-Imp inh inactive.
`CCn1nc(NC(=O)C(C)(C)C)c2cc3cccc(C)c3nc21` gave RanGTP-Imp inh 47.3.
O=C(NNC1CC(=O)N(c2ccc3c(c2)OCCO3)C1=O)c1ccc(Cl)cc1 (configuration not stated) was read as Hck-Nef inh inactive, TbHK1 inh inactive, Runt-SMMHC FRET inactive, p97 ATPase inh inactive and RanGTP-Imp inh inactive.
Screening Cc1ccc(CNC(=O)C2CCCN(S(=O)(=O)c3cccc4nonc34)C2)cc1 (configuration not stated) returned RanGTP-Imp inh inactive.
CSc1nsc(/C=C/Nc2ccc(C(=O)O)cc2)c1C#N was read as Runt-CBFb FRET inactive, Hck-Nef inh inactive, TbHK1 inh inactive, Runt-SMMHC FRET inactive, p97 ATPase inh inactive and RanGTP-Imp inh inactive.
For COCCNc1cc(C)nc2c(-c3ccccc3OC)c(C)nn12 the results were Runt-CBFb FRET inactive, Hck-Nef inh inactive, TbHK1 inh inactive, Runt-SMMHC FRET inactive, p97 ATPase inh inactive and RanGTP-Imp inh inactive.
Cc1cc(NCCCCO)n2c(nc3ccccc32)c1C#N was read as Runt-CBFb FRET inactive, Hck-Nef inh 59, TbHK1 inh inactive, Runt-SMMHC FRET inactive, p97 ATPase inh inactive and RanGTP-Imp inh 38.
CCCC(=O)Nc1nn(C)c2nc3c(C)cccc3cc12 was read as Runt-CBFb FRET inactive, Hck-Nef inh inactive, TbHK1 inh inactive, Runt-SMMHC FRET inactive, p97 ATPase inh inactive and RanGTP-Imp inh 31.3.
For Cc1cccc(C)c1NC(=O)/C(C#N)=C/c1ccc(-c2ccc(C(=O)O)cc2)o1 the results were RanGTP-Imp inh 37.
`Cn1c(NNC(=O)c2cccc3ccccc23)cc(=O)n(C)c1=O` gave Runt-CBFb FRET inactive, Hck-Nef inh inactive, TbHK1 inh inactive, Runt-SMMHC FRET 93, p97 ATPase inh inactive and RanGTP-Imp inh 24.

Assay outcomes deposited in PubChem by several laboratories.
